Source: PubChem BioAssay
An excerpt weighted towards active compounds, which were near 1.2% of everything screened.
procasp3 activ: activators of human procaspase-3 D3A mutant, primary screen, biochemical, absorbance, PC-3 D3A mutant, single concentration | activation, % at 8.5 µM | recombinant procaspase-3 D3A, Ac-DEVD-pNA absorbance 405 nm | Caspase-3 (Homo sapiens), P42574 | actives 0.11% (n = 330,000) | AID 463141, 2010;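 active means activation above the mean of all tested compounds plus 3 SD, cut at about 21% in these data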;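 further: 0% = DMSO alone and 100% = DMSO wells spiked with extra 5 µM PC-3 D3A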
Target sequence (P42574 whole entry D9A/D28A/D175A): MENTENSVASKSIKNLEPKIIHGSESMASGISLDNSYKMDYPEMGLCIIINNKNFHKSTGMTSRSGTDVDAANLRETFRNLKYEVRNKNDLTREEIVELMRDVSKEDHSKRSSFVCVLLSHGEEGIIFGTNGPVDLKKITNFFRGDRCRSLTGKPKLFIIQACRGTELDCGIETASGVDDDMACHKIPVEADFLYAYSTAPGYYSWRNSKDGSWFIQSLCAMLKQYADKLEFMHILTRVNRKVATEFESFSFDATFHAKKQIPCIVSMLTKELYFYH
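Assay system: Autoprocessing-dead procaspase-3 D3A mutant enzyme; also added: Ac-DEVD-pNA; doses: one concentration, 8.5 µM nominal, 0.8% DMSO; times: 1 h compound preincubation, 2 h substrate hydrolysis at 25 °C; technique: 405 nm absorbance of p-nitroaniline, reads at 0 and 120 min; measure: % activation between DMSO and enzyme-spiked controls; repeats: single replicate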
bovine MsrA act: bovine MsrA enzyme activators, primary screen, biochemical, absorbance, HTS; Methionine sulfoxide reductase A (Bos taurus); purified bovine MsrA, absorbance read-out; activation, % at 10.6 µM; actives 0.3% (n = 360,000); in the data active means activation above about 7.5%;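 further: 0% = vehicle and 100% = reference activator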
MsrA inh: bovine MsrA enzyme inhibitors, primary screen, biochemical, absorbance, HTS. Methionine sulfoxide reductase A (Bos taurus). purified bovine MsrA, absorbance read-out. inhibition, % at 15.5 µM. actives 0.75% (n = 360,000);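 further: 0% = vehicle wells with enzyme and 100% = reference inhibitor wells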
proCasp7 act: procaspase-7 activators, primary screen, counter-screen for procaspase-3 activator project, biochemical, absorbance, HTS, human. activation, % at 8.5 µM. actives 0.093% (n = 330,000). recombinant procaspase-7, Ac-DEVD-pNA absorbance 405 nm; D23A/D198A/D206A triple mutant, cannot self-cleave; scale: DMSO 0, 5 µM enzyme 100. Caspase-7 (Homo sapiens), P55210. AID 463210, 2010;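 active means percent activation above the screen-wide mean plus 3 SD, cut at about 25% in these data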
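signal = Epi-absorbance of released pNA at 405 nm, two timepoints | assay system = Uncleavable procaspase-7 mutant enzyme | reagent = Ac-DEVD-pNA substrate, 400 µM as added | times = 1 h enzyme–compound preincubation and 2 h substrate reaction, both 25 °C | benchmarks = low DMSO alone, high DMSO plus 5 µM PC-7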
A1 inh: caspase 3/7 activation in MEF A1-2A-BIM cells, primary screen, A1 inhibitor project, cell-based, luminescence, HTS | Caspase-Glo 3/7 luminescence, 3 h; percent of clofoctol response, vehicle zero | caspase activation, % (test concentration not listed) | actives 0.066% (n = 330,000) | AID 2462, 2010;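 active means over half of replicate activation scores above 10%, or exactly half above 10 with the replicate mean above 10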
MsrA conf: bovine MsrA inhibitors, retest, confirmation, biochemical, absorbance, HTS; shares compounds with MsrA inh; purified bovine MsrA, absorbance read-out; inhibition, % at 15.5 µM; actives 41% (n = 2,300);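 further: coupled to thioredoxin reductase with NADPH and selenocystamine and DMSO as substrate; 0% = vehicle only and 100% = full effect of reference inhibitor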
The depositor's hits bear a star; . = no result given. Unless noted, no stated cut-off is given here; in the data, active means inhibition above about 4.5%; inactive means the rest.

SMILES	procasp3 activ	bovine MsrA act	MsrA inh	proCasp7 act	A1 inh	MsrA conf
CCOC(=O)CSc1nc(=O)n2ccc(C)cc2n1	2	-4	4.7*	5	-1	0
CCOC(=O)N[C@H](C(=O)N1CCC[C@H]1C(=O)NCCc1ccccc1Cl)c1ccccc1	.	.	0	.	.	.
COc1ccc2cc3cc(C(=O)NCC4CCCO4)oc3nc2c1 (configuration not stated)	0	-5	6.2*	-2	-1	4
O=C(Nc1ccc2c(c1)OCCO2)Nc1ccc2c(c1)OCO2	-6	-3	0	-12	-5	.
CC(=C/C(=O)O)/C=C/c1ccc(Cl)o1	-11	-5	1	-15	-2	.
COCC(=O)N(C)[C@H]1C[C@H]2c3[nH]c4ccccc4c3CCN2C(=O)[C@H]1[C@H](C)O	.	-1	1	.	.	.
COc1ccc(S(=O)(=O)Nc2ccc(O)c(Sc3ncn[nH]3)c2)cc1	4	-15	1	-3	1	.
CC(C)C[C@@H]1COc2cccc(NCCO)c2S(=O)(=O)N1	.	.	-1	.	.	.
CN(C)c1ccc(/C=C(\NC(=O)c2ccccc2)C(=O)NCCN2CCOCC2)cc1	-9	-4	5.3*	-3	0	4
O=C1NC[C@@H](CCCCN2CCN(CCc3ccccc3)C(=O)C2=O)N(Cc2ccccc2)C1=O	.	4	-2	.	.	.
Cc1[nH]nc2c1C(c1ccccc1)N(Cc1ccccc1)C2=O (configuration not stated)	.	.	0	.	.	.
c1ccc(-n2nnnc2-n2cnc3ccccc32)cc1	-2	-1	9.9*	5	-1	4.7*
CN(/N=C/c1cc(Br)cc(Br)c1O)c1cccc(C(F)(F)F)n1	-11	-3	5.8*	-9	1	0
C[C@@H]1CN([C@H](C)CO)C(=O)c2cc(NC(=O)Nc3ccc(F)cc3)ccc2O[C@@H](C)CCCCO[C@@H]1CN(C)C(=O)CCCN(C)C	.	.	-1	.	.	.
OC(c1ccccc1)(c1ccccc1)C1CCN(CCCOc2ccncc2)CC1	.	.	0	.	.	.
Nc1[nH]c(C(=O)c2ccccc2)c(-c2cc(F)ccc2Br)c1C(=O)NCCc1c[nH]c2ccccc12	.	.	1	.	.	.
C[C@@H]1COc2cccc(NCCCN3CCOCC3)c2S(=O)(=O)N1	.	.	0	.	.	.
Cc1ccc(N2C(=O)c3cccc4c([N+](=O)[O-])ccc(c34)C2=O)c2cccnc12	-12	-4	1	-3	1	.
COc1cccc(C(CC2=CCCCC2)NC(=O)C(F)(F)F)c1 (configuration not stated)	.	.	0	.	.	.
O=C(NCCN1C(=O)S/C(=C\c2ccccc2F)C1=O)C1=COCCO1	-3	-5	4.8*	-10	0	2
CCn1cc(/C=C(\NC(=O)c2ccc(OC)c(OC)c2)C(=O)NCCCO)c2ccccc21	-3	-3	5.8*	2	3	4
COc1ccc(CNS(=O)(=O)c2ccccc2Br)c(OC)c1	.	.	0	.	.	.
CC(=O)NN1C(=O)c2ccc3c4c(ccc(c24)C1=O)C(=O)N(NC(C)=O)C3=O	0	-4	29*	15	-1	22*
CC1(C)C[C@H](O)[C@]2(CO)CC[C@]3(C)C(=CCC4[C@@]5(C)CC[C@H](O)C(C)(C)C5CC[C@]43C)[C@@H]2C1 (some centres not stated)	-1	-3	-2	0	1	.
CN(c1cccnc1)c1ccc(NC(=O)Cc2c[nH]c3ccccc23)cc1-c1cccnc1F	.	.	1	.	.	.
CCC(C)NC(=O)c1cc2cc3ccc(OC)cc3nc2o1 (configuration not stated)	6	-5	5.0*	4	-2	5
Cc1[nH]nc(Nc2ccc(Br)cc2)c1[N+](=O)[O-]	-2	-3	5.4*	-4	0	3
CCOC(=O)c1ccccc1NC(=O)CN(c1ccccc1)S(=O)(=O)N(C)C	7	-2	5.6*	4	0	4
O=C(Nc1nc2ccccc2[nH]1)c1ccc(Br)o1	-5	-5	4.8*	-2	-6	3
OCC(CCc1c[nH]c2ccccc12)c1c[nH]c2ccccc12 (configuration not stated)	.	.	-1	.	.	.
